Data from ChEMBL document CHEMBL1131621, “Synthesis and activity of dipeptides, linked to targeting ligands, as specific NK cell enhancers” (1998).
Calls of active or inactive are those of the source. No cut-off for these calls is given here. Where a SMILES comes first, the peptide text is derived from it. [ ]: non-standard residue; d: D form.

Tests used:
[1] = In vitro Natural Killer cell activity (Activation of murine splenocyte NK cells by its ability to lyze YAC-1 target cells in chromium release assay) relative to interleukin 2 at 10E-4 to 10E-10 M conc; Range 41-60%; type: functional, Mus musculus
In short: (§1)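 Spleens from female C57BL/6 (H-2b) mice, 6–8 weeks old, homogenized in RPMI 1640 with 10% FCS and 2 mM L-glutamine. Mononuclear cells isolated on a Lympholyte M gradient (800g, 20 min), washed in PBS, viability checked by trypan blue. 5×10^5 splenocytes with compound incubated 4 h with 5×10^3 51Cr-labelled YAC-1 cells; % specific lysis from released chromium. Compounds tested at 10^-4–10^-12 M. Peak activity scored relative to IL 2 (100%) in 20% bands. Actives run 2–5 times, inactives once.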

[2] = In vitro Natural Killer cell activity (Activation of murine splenocyte NK cells by its ability to lyze YAC-1 target cells in chromium release assay) relative to interleukin 2 at 10E-4 to 10E-12 M conc.; type: functional, Mus musculus; in short: as §1
[3] = In vitro Natural Killer cell activity (Activation of murine splenocyte NK cells by its ability to lyze YAC-1 target cells in chromium release assay) relative to interleukin 2 at 10E-4 to 10E-12 M conc; Range 41-60%; type: functional, Mus musculus; in short: as §1
[4] = species on record: Mus musculus; assay: Peak or the range of peak activity relative to positive IL 2 control; Range 10e-12-10e-4; type: functional; in short: as §1
[5] = In vitro Natural Killer cell activity (Activation of murine splenocyte NK cells by its ability to lyze YAC-1 target cells in chromium release assay) relative to interleukin 2 at 10E-6 to 10E-12 M conc; Range 21-40%; type: functional, Mus musculus; in short: as §1
[6] = In vitro Natural Killer cell activity (Activation of murine splenocyte NK cells by its ability to lyze YAC-1 target cells in chromium release assay) relative to interleukin 2 at 10E-4 to 10E-12 M conc; Range 81-100%; type: functional, Mus musculus; in short: as §1
[7] = In vitro Natural Killer cell activity (Activation of murine splenocyte NK cells by its ability to lyze YAC-1 target cells in chromium release assay) relative to interleukin 2 at 10E-4 to 10E-12 M conc; Range 61-80%; type: functional, Mus musculus; in short: as §1
[8] = species on record: Mus musculus; assay: Peak or the range of peak activity relative to positive IL 2 control; Range 10e-12-10e-5; type: functional; in short: as §1
[9] = In vitro Natural Killer cell activity (Activation of murine splenocyte NK cells by its ability to lyze YAC-1 target cells in chromium release assay) relative to interleukin 2 at 10E-4 to 10E-12 M conc; Range 21-40%; type: functional, Mus musculus; in short: as §1
[10] = system: Mus musculus; assay: Antimetastatic effect in lungs of C57BL/6 mice injected iv on day 0 with 250000 B16 melanoma cells and a dose of 0 mg/kg of compound in exp 1; type: functional, Lung
In short: (§2)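 Female C57BL/6 mice, 6–8 weeks old, given 2.5×10^5 B16F10 melanoma cells iv on day 0. Sacrifice on day 24; lungs fixed and surface tumour colonies counted. Mean ± SEM; n = 8 in exp 1, n = 4 in exp 2.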

[11] = system: Mus musculus; assay: Antimetastatic effect in lungs of C57BL/6 mice injected iv on day 0 with 250000 B16 melanoma cells and a dose of 25 mg/kg of compound in exp 1; type: functional, Lung; in short: as §2
[12] = system: Mus musculus; assay: Antimetastatic effect in lungs of C57BL/6 mice injected iv on day 0 with 250000 B16 melanoma cells and a dose of 25 mg/kg of compound in exp 2; type: functional, Lung; in short: as §2
[13] = system: Mus musculus; assay: Antimetastatic effect in lungs of C57BL/6 mice injected iv on day 0 with 250000 B16 melanoma cells and a dose of 50 mg/kg of compound in exp 2; type: functional, Lung; in short: as §2
[14] = system: Mus musculus; assay: Antimetastatic effect in lungs of C57BL/6 mice injected iv on day 0 with 250000 B16 melanoma cells and a dose of 0 mg/kg of compound in exp 2; type: functional, Lung; in short: as §2
[15] = species on record: Mus musculus; assay: The compound was tested in vitro for B cell proliferation (PWM, LPS) against murine splenocytes; No effect; type: functional
[16] = species on record: Mus musculus; assay: The compound was tested in vitro for T cell proliferation (PHA, ConA) against murine splenocytes; No effect; type: functional
[17] = species on record: Mus musculus; assay: The compound was tested in vitro for mixed lymphocyte reaction against murine splenocytes; No effect; type: functional
[18] = species on record: Mus musculus; assay: The compound was tested in vitro for phagocytotic activity against murine whole blood; No effect; type: functional
[19] = species on record: Mus musculus; assay: The compound was tested in vitro for respiratory burst against murine whole blood; No effect; type: functional
[20] = species on record: Mus musculus; assay: In vitro for cytotoxic T lymphocyte activity against murine splenocytes; Range 21-40% of IL 2; type: functional
[21] = In vitro Natural Killer cell activity (Activation of murine splenocyte NK cells by its ability to lyze YAC-1 target cells in chromium release assay) relative to interleukin 2 at 10E-4 to […] conc; Range 101-120%; type: functional, Mus musculus; in short: as §1
[22] = species on record: Mus musculus; assay: Peak or the range of peak activity relative to positive IL 2 control; Range 10e-12-10e-7; type: functional; in short: as §1
[23] = species on record: Homo sapiens; assay: Iin vitro NK cell cytolytic activity (K 562 target) using human PBML; Range 81-100%; type: functional
In short: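 PBML isolated from heparinized human blood by Ficoll-Hypaque density gradient centrifugation. For the NK assay (K562 targets), activity is scored relative to an IL 2 control.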

[24] = species on record: Homo sapiens; assay: The compound was tested in vitro for phagocytotic activity against human PBML; No effect; type: functional
[25] = species on record: Homo sapiens; assay: The compound was tested in vitro for respiratory burst against human PBML; No effect; type: functional
[26] = In vitro Natural Killer cell activity (Activation of murine splenocyte NK cells by its ability to lyze YAC-1 target cells in chromium release assay) relative to interleukin 2; Range 0-20%; type: functional, Mus musculus; in short: as §1
[27] = species on record: Mus musculus; assay: Peak or the range of peak activity relative to positive IL 2 control; Range 10e-12-10e-6; type: functional; in short: as §1
[28] = In vitro Natural Killer cell activity (Activation of murine splenocyte NK cells by its ability to lyze YAC-1 target cells in chromium release assay) relative to interleukin 2 at 10E-4 to 10E-12 M conc; Range […]; type: functional, Mus musculus; in short: as §1

Question: Which Stimulation [1] does the source give for `C[C@@H](N)C(=O)N[C@@H](CCC(N)=O)C(=O)NCCCCCCCCCCCCO` here?
Answer: Its Stimulation is 41%.

Question: Which Stimulation [2] does the source give for `C=CCn1c(=O)n([C@@H]2O[C@H](CO)[C@@H](O)[C@H]2O)c2nc(N)[nH]c(=O)c21` [LOXORIBINE] here?
Answer: Its Stimulation is 0%.

Question: Which Stimulation [2] does the source give for `CN[C@H](C(=O)NCCCCCCOC1OC(C)C(O)C(O)C1O)c1ccc(C(=O)O)[nH]1` (stereo partly drawn) here?
Answer: The Stimulation was 0%.

Question: For `CC1OC(OCCCCCCNC(=O)[C@H](CCC(N)=O)NC(=O)[C@H](N)C(C)C)C(O)C(O)C1O` (stereo partly drawn), which Stimulation [3] is on record?
Answer: Its Stimulation is 41%.

Question: And the Concentration [4]?
Answer: The Concentration was 10 pM.

Question: With `C[C@@H](N)C(=O)N[C@H]1CCC(=O)NC1=O` as the compound, how does the Stimulation [2] read?
Answer: The Stimulation was 0%.

Question: For `C[C@@H](N)C(=O)N[C@@H](CCC(N)=O)C(=O)NCCCCCC(=O)O`, which Stimulation [2] is on record?
Answer: The Stimulation was 0%.

Question: For `CC[C@H](C)[C@H](N)C(=O)N1CCC[C@H]1C(=O)NCCCCCCO`, which Stimulation [5] is on record?
Answer: The Stimulation was 21%.

Question: With `C[C@@H](N)C(=O)N[C@@H](CCC(N)=O)C(=O)NCCCCCCO[C@H]1O[C@H](CO)[C@H](O)[C@@H](O)[C@H]1O` as the compound, how does the Stimulation [6] read?
Answer: Its Stimulation is 0%.

Question: For `CC1OC(OCCc2ccc(NC(=O)[C@H](CCC(N)=O)NC(=O)[C@@H](C)N)cc2)C(O)C(O)C1O` (stereo partly drawn), which Stimulation [2] is on record?
Answer: The Stimulation was 0%.

Question: What does the source list for `CC1OC(OCCCCCCNC(=O)[C@H](CCC(N)=O)NC(=O)[C@H](C)N)C(O)C(O)C1O` (stereo partly drawn)?
Answer: Stimulation [7]: 61%; Concentration [4]: 10 pM; Concentration [8]: 10 pM

Question: For `CC1OC(OCCCCCCNC(=O)[C@H](CCCCNC(=O)[C@H](CCC(N)=O)NC(=O)[C@@H](C)N)NC(=O)[C@H](CCC(N)=O)NC(=O)[C@@H](C)N)C(O)C(O)C1O` (stereo partly drawn), which Stimulation [9] is on record?
Answer: Its Stimulation is 21%.

Question: Which “No. of lung colonies” value [10] does the source give for `CC1OC(OCCCCCCNC(=O)[C@H](CCC(N)=O)NC(=O)[C@@H](C)N)C(O)C(O)C1O` (stereo partly drawn) here?
Answer: The value was 142.

Question: What about the “No. of lung colonies” value [11] of the same compound?
Answer: The value was 109.

Question: What about the “No. of lung colonies” value [12] of the same compound?
Answer: Its value is 86.

Question: And the “No. of lung colonies” value [13]?
Answer: Its value is 60.

Question: And the “No. of lung colonies” value [14]?
Answer: Its value is 101.

Question: And the Activity [15]?
Answer: Its Activity is “inactive”.

Question: And the Activity [16]?
Answer: The Activity was “inactive”.

Question: What about the Activity [17] of the same compound?
Answer: The Activity was “inactive”.

Question: What about the Activity [18] of the same compound?
Answer: The Activity was “inactive”.

Question: What about the Activity [19] of the same compound?
Answer: Its Activity is “inactive”.

Question: What about the Activity [20] of the same compound?
Answer: The Activity was 21%.

Question: What about the Stimulation [21] of the same compound?
Answer: Its Stimulation is 101%.

Question: And the Concentration [22]?
Answer: Its Concentration is 10 pM.

Question: What about the Activity [23] of the same compound?
Answer: The Activity was 81%.

Question: And the Activity [24]?
Answer: Its Activity is “inactive”.

Question: What about the Activity [25] of the same compound?
Answer: The Activity was “inactive”.

Question: For `CC(=O)OCCCCCCNC(=O)[C@@H](CCC(N)=O)NC(=O)[C@H](C)N`, which Stimulation [26] is on record?
Answer: Its Stimulation is 0%.

Question: Which Stimulation [2] does the source give for `CC(=O)N[C@@H](CCC(N)=O)C(=O)NCCCCCCOC1OC(C)C(O)C(O)C1O` (stereo partly drawn) here?
Answer: Its Stimulation is 0%.

Question: For `CC1OC(OCCCCCCn2cnc3c(N(C)C)ncnc32)C(O)C(O)C1O` (stereo not drawn), which Concentration [27] is on record?
Answer: Its Concentration is 10 pM.

Question: And the Stimulation [28]?
Answer: The Stimulation was 81%.

Question: Which Stimulation [2] does the source give for `CC1OC(OCCCCCCNC(=O)[C@@H](CCC(N)=O)NC(=O)[C@H](C)N)C(O)C(O)C1O` (stereo partly drawn) here?
Answer: The Stimulation was 0%.

Question: With `CC1OC(OCCCCCCNC(=O)CNC(=O)[C@@H](C)N)C(O)C(O)C1O` (stereo partly drawn) as the compound, how does the Stimulation [2] read?
Answer: Its Stimulation is 0%.

Question: For `C[C@@H](N)C(=O)N[C@@H](CCC(N)=O)C(=O)O` (H-[dA]-Gln-OH), which Stimulation [26] is on record?
Answer: Its Stimulation is 0%.

Question: With `CC1OC(OCCCCCCNC(=O)[C@H](CC(N)=O)NC(=O)[C@@H](C)N)C(O)C(O)C1O` (stereo partly drawn) as the compound, how does the Stimulation [2] read?
Answer: Its Stimulation is 0%.
